Reference: ChEMBL document CHEMBL4425177, “Effects of stereochemistry, saturation, and hydrocarbon chain length on the ability of synthetic constrained azacyclic sphingolipids to trigger nutrient transporter down-regulation, vacuolation, and cell death” (Bioorg Med Chem, 2016)

What was measured:
[1] = test system: FL5.12; test: Induction of vacuolation in mouse FL5.12A cells assessed as vacuolation score at 2.5 uM measured at 3 hrs by fluorescence microscopic analysis; type: functional
Method in brief: (§1)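 FL5.12 cells treated at 2.5 µM. Nutrient transporter loss measured as mean ± SEM. Vacuolation scored semi-quantitatively from 0 to 84, roughly twice the percent of cytosol occupied by vacuoles, mean ± SEM.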

[2] = test system: FL5.12; test: Downregulation of CD98 expression level in mouse FL5.12A cells at 2.5 uM measured at 3 hrs by flow cytometric analysis; type: functional; method in brief: as §1
[3] = test system: FL5.12; test: Cytotoxicity against mouse FL5.12A cells after 48 hrs by DAPI staining-based flow cytometric analysis; type: functional, cell-based; settings: FL5.12, 48 h
[4] = test system: FL5.12; test: Induction of vacuolation in mouse FL5.12A cells assessed as vacuolation score at 30 uM measured at 3 hrs by fluorescence microscopic analysis; type: functional
[5] = test system: FL5.12; test: Downregulation of CD98 expression level in mouse FL5.12A cells at 30 uM measured at 3 hrs by flow cytometric analysis; type: functional
[6] = test system: FL5.12; test: Downregulation of CD98 expression level in mouse FL5.12A cells at 50 uM measured at 3 hrs by flow cytometric analysis
[7] = test system: FL5.12; test: Induction of vacuolation in mouse FL5.12A cells assessed as vacuolation score at 50 uM measured at 3 hrs by fluorescence microscopic analysis; type: functional

| Structure (SMILES) | Activity [1] | Activity [2] [%] | IC50 [3] [µM] | Activity [4] | Activity [5] [%] | Activity [6] [%] | Activity [7] |
| --- | --- | --- | --- | --- | --- | --- | --- |
| CCCCCCCCCC/C=C/c1ccc(CO[C@H]2CN[C@H](CO)C2)cc1.Cl | 76 | 40 | 2.4 |  |  |  |  |
| CCCCCCCCc1ccc(CO[C@@H]2C[C@@H](CO)N(C(=N)N)C2)cc1.Cl.Cl |  |  | 17.3 | 0 | 34 |  |  |
| CCCCCCCCCCc1ccc(CO[C@H]2CN[C@H](CO)C2)cc1.Cl | 36 | 28 | 3.6 |  |  |  |  |
| CCCCCCCCc1ccc(CO[C@@H]2CN[C@@H](CO)C2)cc1.Cl | 33 | 63 | 2 |  |  |  |  |
| CCCCCCCCc1ccc(CCC(N)(CO)CO)cc1 [FINGOLIMOD] | 82 | 68 | 2.4 |  |  |  |  |
| CCCCCCCCc1ccc(CO[C@H]2CN[C@H](CO)C2)cc1.Cl | 47 | 48 | 3 |  |  |  |  |
| CCCCCCCCCCCCc1ccc(CO[C@@H]2CN[C@@H](CO)C2)cc1.Cl | 3 | 13 | 10.1 |  |  |  |  |
| CCCC/C=C/c1ccc(CO[C@@H]2CN[C@@H](CO)C2)cc1.Cl | 0 | 30 | 5.5 |  |  |  |  |
| CCCCCCCCCCCCO[C@@H]1CN[C@@H](CO)C1.Cl | 53 | 57 | 1.2 |  |  |  |  |
| CCCCCCCCCCCCCCc1ccc(CO[C@H]2CN[C@H](CO)C2)cc1.Cl | 3 | 19 | 5.7 |  |  |  |  |
| CCCCCCCCc1ccc([C@H]2CCN(C(C)=O)[C@@H]2CO)cc1 | 0 | 40 | 39.7 |  |  |  |  |
| CCCCCC/C=C/c1ccc(CO[C@@H]2CN[C@@H](CO)C2)cc1.Cl | 27 | 64 | 1.4 |  |  |  |  |
| CCCCCCCCc1ccc(CO[C@H]2C[C@H](CO)N(C(C)=O)C2)cc1 |  |  | 29.7 |  |  | 37 | 1 |
| CCCC/C=C/c1ccc(CO[C@H]2CN[C@H](CO)C2)cc1.Cl | 5 | 9 | 5.7 |  |  |  |  |
| CCCCCCCCCCCCc1ccc(CO[C@H]2CN[C@H](CO)C2)cc1.Cl | 30 | 14 | 3.9 |  |  |  |  |
| CCCCCCCCC/C=C/CO[C@@H]1CN[C@@H](CO)C1.Cl | 9 | 34 | 2.6 |  |  |  |  |
| CCCCCCCCCCCCC/C=C/[C@@H](O)[C@@H](N)CO [SPHINGOSINE] | 57 | 48 | 3.6 |  |  |  |  |

| Structure (SMILES) | Activity [1] | Activity [2] [%] | IC50 [3] [µM] | Activity [4] | Activity [5] [%] | Activity [6] [%] | Activity [7] |
| --- | --- | --- | --- | --- | --- | --- | --- |
| CCCCCC/C=C/c1ccc(CO[C@H]2CN[C@H](CO)C2)cc1.Cl | 70 | 41 | 2.4 |  |  |  |  |
| CCCCCCc1ccc(CO[C@@H]2CN[C@@H](CO)C2)cc1.Cl | 0 | 30 | 2.7 |  |  |  |  |
| CCCCCC/C=C/c1ccc(CO[C@H]2C[C@H](CO)N(C)C2)cc1.Cl | 26 | 31 | 1.9 |  |  |  |  |
| CCCCCCCCc1ccc(CO[C@H]2C[C@H](CO)N(C(=N)N)C2)cc1.Cl.Cl |  |  | 14.2 | 0 | 35 |  |  |
| CCCCCC/C=C/c1ccc([C@H]2CCN(C(C)=O)[C@@H]2CO)cc1 | 2 | 40 | 46.2 |  |  |  |  |
| CCCCCCCCc1ccc([C@@H]2CCN[C@H]2CO)cc1.Cl | 53 | 47 | 1.7 |  |  |  |  |
| CCCCCCCCCCCCCCc1ccc(CO[C@@H]2CN[C@@H](CO)C2)cc1.Cl | 4 | 12 | 10.5 |  |  |  |  |
| CCCCCCCCCCCCC/C=C/[C@@H](O)[C@H](CO)N(C)C [DIMETHYLSPINGOSINE] | 72 | 69 | 0.8 |  |  |  |  |
| CCCCCCCCc1ccc([C@H]2CCN[C@@H]2CO)cc1.Cl | 81 | 54 | 1.9 |  |  |  |  |
| CCCCCCCCCCCC/C=C/c1ccc(CO[C@H]2CN[C@H](CO)C2)cc1.Cl | 1 | 20 | 7.3 |  |  |  |  |
| CCCCCCCCCCCCC/C=C/[C@@H](O)[C@H](CO)NC(C)=O (stereo in doubt; 9) |  |  | 33 |  |  | 47 | 0 |
| CCCCCCCCCCCCCCC[C@@H](O)[C@@H](N)CO [DIHYDROSPINGOSINE] | 38 | 47 | 3.5 |  |  |  |  |
| CCCCCCCCCCCC/C=C/c1ccc(CO[C@@H]2CN[C@@H](CO)C2)cc1.Cl | 8 | 19 | 5.1 |  |  |  |  |
| CCCCCC/C=C/c1ccc([C@H]2CCN[C@@H]2CO)cc1.Cl | 84 | 58 | 1.7 |  |  |  |  |
| CCCCCCCCCCCCO[C@H]1CN[C@H](CO)C1.Cl | 36 | 45 | 2.5 |  |  |  |  |
| CCCCCCCCCC/C=C/c1ccc(CO[C@@H]2CN[C@@H](CO)C2)cc1.Cl | 33 | 52 | 2.8 |  |  |  |  |
| CCCCCCCCC/C=C/CO[C@H]1CN[C@H](CO)C1.Cl | 20 | 30 | 3.3 |  |  |  |  |
